In brackets after ≈: the same amount, converted by molar mass.
Tests used:
[1] = biological target: Glutamate NMDA receptor; assay: Displacement of [3H](E)-3-(2-carboxy-2-phenylvinyl)-4,6-dichloro-1H-indole-2-carboxylic acid from NMDA receptor glutamate site from rat cortical membrane
[2] = Displacement of [3H]AMPA from AMPA receptor in rat cortical membrane; type: cell membranes
[3] = test system: Mus musculus; assay: Anticonvulsant activity in po dosed mouse assessed as inhibition of MES-induced tonic seizures; type: functional
In short: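 Mice were dosed orally 2 h before maximal electroshock. The read-out was protection from tonic convulsions, and an ED50 was derived.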

[4] = biological target: Glutamate NMDA receptor; assay: Inhibition of NMDA receptor glycine site from rat cortical membrane
[5] = biological target: Glutamate NMDA receptor; assay: Inhibition of NMDA receptor glutamate site from rat cortical membrane
[6] = Displacement of [3H]kainate from kainate receptor in rat cortical membrane; type: cell membranes
[7] = test system: Rattus norvegicus; assay: Anticonvulsant activity in po dosed rat assessed as inhibition of MES-induced tonic seizures; type: functional
[8] = Solubility of the compound at pH 7.4; type: physicochemical; conditions: buffer
[9] = test system: Rattus norvegicus; assay: […] effect against middle cerebral artery occlusion-induced focal cerebral ischemia in spontaneously hypertensive rat assessed as reduction in infarct volume at 20 mg/kg, iv after 2 hrs of occlusion; type: functional; design: scale not given: the % may be the effect or the level left
[10] = biological target: T1, Organic anion transporter 3 (Homo sapiens, UniProt Q8TCC7); assay: Inhibition of human OAT3
T1 sequence (Q8TCC7 whole entry): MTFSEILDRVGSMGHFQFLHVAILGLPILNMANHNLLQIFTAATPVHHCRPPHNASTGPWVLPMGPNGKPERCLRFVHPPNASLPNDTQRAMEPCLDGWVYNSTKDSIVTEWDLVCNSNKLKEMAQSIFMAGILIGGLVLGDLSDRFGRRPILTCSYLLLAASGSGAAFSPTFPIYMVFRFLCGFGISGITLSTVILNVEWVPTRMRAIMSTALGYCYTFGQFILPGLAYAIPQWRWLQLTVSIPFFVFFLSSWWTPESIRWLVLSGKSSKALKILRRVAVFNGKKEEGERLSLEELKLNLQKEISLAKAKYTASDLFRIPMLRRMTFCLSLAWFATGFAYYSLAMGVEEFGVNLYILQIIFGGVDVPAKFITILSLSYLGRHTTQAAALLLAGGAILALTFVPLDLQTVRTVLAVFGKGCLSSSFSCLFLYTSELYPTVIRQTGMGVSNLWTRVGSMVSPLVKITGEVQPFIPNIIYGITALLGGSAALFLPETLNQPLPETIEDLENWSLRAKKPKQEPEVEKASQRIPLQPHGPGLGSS

[11] = biological target: T2, Solute carrier family 22 member 11 (Homo sapiens, UniProt Q9NSA0); assay: Inhibition of human OAT4
T2 sequence (Q9NSA0 whole entry): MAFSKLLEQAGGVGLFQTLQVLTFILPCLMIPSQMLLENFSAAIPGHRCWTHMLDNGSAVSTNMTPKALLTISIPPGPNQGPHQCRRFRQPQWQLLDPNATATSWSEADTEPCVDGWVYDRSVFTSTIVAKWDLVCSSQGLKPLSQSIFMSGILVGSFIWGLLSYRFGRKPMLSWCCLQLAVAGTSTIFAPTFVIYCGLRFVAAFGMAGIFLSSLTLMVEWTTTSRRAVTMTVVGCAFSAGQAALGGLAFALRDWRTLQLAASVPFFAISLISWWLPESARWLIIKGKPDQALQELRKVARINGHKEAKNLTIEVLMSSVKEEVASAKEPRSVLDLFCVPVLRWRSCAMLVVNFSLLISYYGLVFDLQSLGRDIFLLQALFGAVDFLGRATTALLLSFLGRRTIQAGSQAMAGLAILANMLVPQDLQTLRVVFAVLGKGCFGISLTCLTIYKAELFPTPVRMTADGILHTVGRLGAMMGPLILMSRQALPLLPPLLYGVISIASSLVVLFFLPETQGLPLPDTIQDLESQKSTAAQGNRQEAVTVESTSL

[12] = biological target: T3, Solute carrier family 22 member 6 (Homo sapiens, UniProt Q4U2R8); assay: Inhibition of human OAT1
T3 sequence (Q4U2R8 whole entry): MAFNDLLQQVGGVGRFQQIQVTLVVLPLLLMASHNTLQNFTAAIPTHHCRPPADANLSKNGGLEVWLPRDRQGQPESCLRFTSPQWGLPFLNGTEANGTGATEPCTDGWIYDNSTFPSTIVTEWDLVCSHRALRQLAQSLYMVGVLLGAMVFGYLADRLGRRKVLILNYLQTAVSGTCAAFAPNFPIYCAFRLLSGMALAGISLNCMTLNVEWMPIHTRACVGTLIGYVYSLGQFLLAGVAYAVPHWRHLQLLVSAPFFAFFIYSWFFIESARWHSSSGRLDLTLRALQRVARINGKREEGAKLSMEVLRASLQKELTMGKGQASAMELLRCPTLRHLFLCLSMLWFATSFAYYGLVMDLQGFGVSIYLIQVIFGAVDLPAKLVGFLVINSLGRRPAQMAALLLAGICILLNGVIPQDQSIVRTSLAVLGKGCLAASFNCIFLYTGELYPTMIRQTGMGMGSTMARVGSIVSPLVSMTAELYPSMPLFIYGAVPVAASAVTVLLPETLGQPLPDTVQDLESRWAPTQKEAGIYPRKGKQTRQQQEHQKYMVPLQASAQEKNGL

[13] = test system: Rattus norvegicus; assay: Neuroprotective effect against middle cerebral artery occlusion-induced focal cerebral ischemia in spontaneously hypertensive rat at 20 mg/kg, iv after 2 hrs of occlusion; type: functional
[14] = test system: Rattus norvegicus; assay: Neuroprotective effect against middle cerebral artery occlusion-induced focal cerebral ischemia in spontaneously hypertensive rat at 20 mg/kg, iv after 3 hrs of occlusion; type: functional
[15] = Antagonist activity at AMPA receptor in rat cortical membrane assessed as inhibition of AMPA-induced membrane current; type: functional, cell membranes
[16] = test system: Mus musculus; assay: Anticonvulsant activity in ip dosed DBA2 mouse assessed as inhibition of sound-induced clonic seizures; type: functional
[17] = test system: Rattus norvegicus; assay: Anticonvulsant activity in ip dosed rat assessed as inhibition of MES-induced tonic seizures; type: functional
[18] = test system: Rattus norvegicus; assay: Neuroprotective effect against middle cerebral artery occlusion-induced focal cerebral ischemia in iv dosed spontaneously hypertensive rat brain after 1 to 5 hrs of occlusion; type: functional
[19] = test system: Mus musculus; assay: Anticonvulsant activity in ip dosed mouse assessed as inhibition of MES-induced tonic seizures; type: functional
[20] = Displacement of [3H]AMPA from AMPA receptor in rat cortical membrane in presence of cyclothiazide; type: cell membranes
[21] = species: Homo sapiens; assay: Toxicity in human assessed as ataxia; type: organism-based; conditions: in vivo
[22] = test system: Meriones unguiculatus; assay: Neuroprotective activity against middle cerebral artery occlusion-induced focal cerebral ischemia in Mongolian gerbils assessed as reduction in infarct volume at 6 mg/kg, iv bid; type: functional; design: scale not given: the % may be the effect or the level left
[23] = species: Homo sapiens; assay: Toxicity in human assessed as dizziness; type: organism-based; conditions: in vivo
[24] = species: Meriones unguiculatus; assay: Neuroprotective activity against middle cerebral artery occlusion-induced focal cerebral ischemia in Mongolian gerbils assessed survival of hippocampal CA1 neurons; type: functional

In the case of `C[C@H](NCc1cc([N+](=O)[O-])cc2nc(O)c(O)nc12)P(=O)(O)O`, the IC50 [1] is reported as 32 nM and the IC50 [2] is reported as 170 nM.
For `Oc1nc2ccccc2nc1O`, the Ki [2] was > 100000 nM.
Compound `C1CCc2nnnn2CC1` [PENTYLENETETRAZOL] has an ED50 [3] of 16.8 mg/kg.
In the case of `O=c1[nH]c2cc([N+](=O)[O-])cc(CNCP(=O)(O)O)c2[nH]c1=O`, the IC50 [2] is reported as 290 nM, the IC50 [4] is reported as 1.16 µM and the IC50 [5] is reported as 490 nM. For the same compound, the IC50 [6] was 4.2 µM, the ED50 [7] was 5 mg/kg and the solubility [8] was 6600 µg/mL (≈ 20 mM).
With `O=C(O)Cn1c(=O)c(=O)[nH]c2cc([N+](=O)[O-])c(-n3ccnc3)cc21` [ZONAMPANEL] the Activity [9] was 55%, the IC50 [10] was 6.6 µM and the IC50 [11] was 300 µM. For the same compound, the Ki [2] was 96 nM, the IC50 [4] was > 100 µM and the IC50 [12] was 3 µM. The IC50 [5] was > 100000 nM, the IC50 [6] was 4.6 µM and the Activity [13] was 45%. The Activity [14] was 35%.
With `CN(C)CCOc1ccccc1-c1nc(-c2ccccc2)no1` [IRAMPANEL] the IC50 [15] was 8.5 µM and the ED50 [16] was 23.4 mg/kg.
In the case of `Oc1nc2cc(-n3ccnc3)c(-n3ccnc3)cc2nc1O`, the Ki [2] is reported as 820 nM.
With `Oc1nc2ccc(-n3ccnc3)cc2nc1O` the Ki [2] was 1600 nM.
Work on `O=c1[nH]c2cc(C(F)(F)F)c(N3CCOCC3)cc2n(CP(=O)(O)O)c1=O` [FANAPANEL] yielded an IC50 [2] of 120 nM, an IC50 [4] of 5.15 µM and an ED50 [17] of 13 mg/kg. It also gave an IC50 [5] of 2800 nM, an IC50 [6] of 2.5 µM and an Activity [18] of 19%.
`CN(C)S(=O)(=O)c1cc2c(N=O)c(O)[nH]c2c2c1CCCC2` showed an ED50 [19] of 30 mg/kg, an IC50 [20] of 150 nM and an IC50 [6] of 81 µM.
With `CC(=O)N1N=C(c2ccc(N)cc2)c2cc3c(cc2C[C@H]1C)OCO3` [TALAMPANEL] the Activity [21] was 26%, the ED50 [3] was 8.6 mg/kg and the Activity [22] was 47%. For the same compound, the Activity [23] was 52% and the Activity [24] was 25%.
Work on `N#Cc1ccc2nc(O)c(O)nc2c1` yielded a Ki [2] of 5000 nM.
In the case of `N#Cc1cc2c(cc1[N+](=O)[O-])=NC(=O)C(=O)N=2`, the IC50 [2] is reported as 300 nM, the IC50 [4] is reported as 14 µM and the IC50 [6] is reported as 1.5 µM.
In the case of `O=C(O)CCS` [MERCAPTOPROPIONIC ACID], the ED50 [3] is reported as 17.1 mg/kg.

— ChEMBL document CHEMBL1212813, “alpha-Amino-3-hydroxy-5-methyl-4-isoxazolepropionic acid (AMPA) antagonists: from bench to bedside” (J Med Chem, 2010)
